From ChEMBL document CHEMBL1125273, “Synthesis and biological evaluation of quinocarcin derivatives: thioalkyl-substituted quinones and hydroquinones” (J Med Chem, 1991)
Values after ≈ are worked out from the molar mass of the structure shown.

Columns and labels:
HeLa = experiment: In vitro concentration required to inhibit the growth of HeLa S3 cells by 50%; format: functional, cell-based; details: Homo sapiens
In short: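 HeLa S3 cells (5 × 10⁴) seeded in Eagle's MEM with 10% FBS and 0.06 mg/mL kanamycin; graded drug concentrations, diluted in growth medium, added 24 h after seeding. Incubated 72 h at 37 °C, humidified 5% CO₂. Monolayers then washed, detached with 0.05% trypsin/0.02% EDTA and counted electronically; IC50 taken as concentration giving 50% growth inhibition.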

[1] = Antitumor activity in vivo in CD2F1 mice measured in terms of percent increase in lifespan calculated at a dose of 6.25 mg/kg intraperitoneally on days 1-5.; format: functional; details: Mus musculus, ip, route intraperitoneal
In short: (§1)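 P388 lymphocytic leukemia cells (1×10^6) were implanted ip into CD2F1 mice (about 22 g), five mice per group. Drug was given ip from the day after implantation, either once (day 1) or daily on days 1–5. ILS = (T/C − 1) × 100, where T and C are the median survival times of treated and control mice.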

CCRF S-180 [2] = experiment: Ratio of ILS tested compound/quinocarcin against murine sarcoma S-180 tumor cell line implanted subcutaneously in mice and the compound administered intravenously at a dose of 12.5 mg/kg on days 1-5.; format: functional, Mus musculus; details: route intravenous
[3] = Antitumor activity in vivo in CD2F1 mice measured in terms of percent increase in lifespan calculated at a dose of 6.25 mg/kg intraperitoneally on day one.; format: functional; details: Mus musculus, ip, route intraperitoneal; in short: as §1
[4] = Ratio of the ILS tested compound/quinocarcin was determined for day one in CD2F1 mice.; format: functional, Mus musculus
In short: (§2)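 CD2F1 mice (5 per group) received 10^6 P388 cells ip. Drug was given ip on day 1 or on days 1–5. ILS was taken as (T/C − 1) × 100 from median survival times, and each compound's ILS was divided by the ILS of quinocarcin.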

[5] = Ratio of the ILS tested compound/quinocarcin was determined in CD2F1 mice on days 1-5.; format: functional, Mus musculus; in short: as §2
[6] = Antitumor activity in vivo in CD2F1 mice measured in terms of percent increase in lifespan calculated at a dose of 25 mg/kg intraperitoneally on day one.; format: functional; details: Mus musculus, ip, route intraperitoneal; in short: as §1
[7] = Antitumor activity in vivo in CD2F1 mice measured in terms of percent increase in lifespan calculated at a dose of 12.5 mg/kg intraperitoneally on day one.; format: functional; details: Mus musculus, ip, route intraperitoneal; in short: as §1
[8] = Antitumor activity in vivo in CD2F1 mice measured in terms of percent increase in lifespan calculated at a dose of 3.13 mg/kg intraperitoneally on days 1-5.; format: functional; details: Mus musculus, ip, route intraperitoneal; in short: as §1
Co-3 = experiment: Ratio of ILS tested compound/quinocarcin against Co-3 tumor cell line implanted subcutaneously in mice and the compound administered intravenously at a dose of 13.8 mg/kg on days 1-5.; format: functional, Homo sapiens; details: route intravenous
Homo sapiens [9] = experiment: Ratio of ILS tested compound/quinocarcin against human mammary carcinoma MX-1 cell line implanted subcutaneously in mice and the compound administered intravenously at a dose of 4.41 mg/kg on days 1-5.c means number of cured mice.; format: functional; details: route intravenous
St-4 [10] = experiment: Ratio of ILS tested compound/quinocarcin against St-4 tumor cell line implanted subcutaneously in mice and the compound administered intravenously at a dose of 13.8 mg/kg on days 1-5.; format: functional, Homo sapiens; details: route intravenous
LC-06 cell line = experiment: Ratio of ILS tested compound/quinocarcin against LC-06 cell lines implanted subcutaneously in mice and the compound administered intravenously at a dose of 5.59 mg/kg on days 1-5.; format: functional, Homo sapiens; details: route intravenous
CCRF S-180 [11] = experiment: Ratio of ILS tested compound/quinocarcin against murine sarcoma S-180 tumor cell line implanted subcutaneously in mice and the compound administered intravenously at a dose of 10 mg/kg on days 1-5.; format: functional, Mus musculus; details: route intravenous
[12] = Antitumor activity in vivo in CD2F1 mice measured in terms of percent increase in lifespan calculated at a dose of 5-10 mg/kg intraperitoneally on days 1-5.; format: functional, Mus musculus; in short: as §1
Homo sapiens [13] = experiment: Ratio of ILS tested compound/quinocarcin against human mammary carcinoma MX-1 cell line implanted subcutaneously in mice and the compound administered intravenously at a dose of 5.59 mg/kg on days 1-5.c means number of cured mice.; format: functional; details: route intravenous
St-4 [14] = experiment: Ratio of ILS tested compound/quinocarcin against St-4 tumor cell line implanted subcutaneously in mice and the compound administered intravenously at a dose of 8.78 mg/kg on days 1-5.; format: functional, Homo sapiens; details: route intravenous

| SMILES | IC50 (HeLa) [µg/mL] | ILS at 6.25 mg/kg [1] [%] | R [4] | R [5] | ILS at 12.5 mg/kg [7] [%] | other results |
| --- | --- | --- | --- | --- | --- | --- |
| CCSC1=C(OC)C(=O)C2=C(C[C@H]3[C@H]4[C@H](C(=O)O)C[C@@H](C(C#N)N3[C@H]2CO)N4C)C1=O (stereo partly specified) | 2.42 (≈ 5.41 µM) | 51 | 0.67 | 0.65 | – | T/C (CCRF S-180 [2]): 0.47; ILS at 6.25 mg/kg [3]: 29% |
| COC1=C(SC(C)C)C(=O)C2=C(C1=O)[C@@H]1COC3[C@@H]4C[C@@H](C(=O)O)[C@H]([C@H](C2)N31)N4C (stereo partly specified) | 0.79 (≈ 1.82 µM) | 81 | 1.29 | 1 | – | ILS at 6.25 mg/kg [3]: 31% |
| CCSC1=C(OC)C(=O)C2=C(C1=O)[C@H](CO)N1C(C#N)[C@@H]3C[C@@H](C(=O)O)[C@H]([C@@H]1C2)N3C (stereo partly specified) | 2.88 (≈ 6.44 µM) | 59 | 0.72 | 0.76 | – | ILS at 25 mg/kg [6]: 31% |
| CC(C)Sc1c(O)c2c(c(O)c1SC(C)C)[C@H](CO)N1C(C#N)[C@@H]3C[C@@H](C(=O)O)[C@H]([C@@H]1C2)N3C (stereo partly specified) | < 0.03 | 102 | 1 | 1.09 | 51 | – |
| CCSc1c(O)c2c(c(O)c1SCC)[C@H](CO)N1C(C#N)[C@@H]3C[C@@H](C(=O)O)[C@H]([C@@H]1C2)N3C (stereo partly specified) | < 0.03 | – | – | – | – | – |
| CCCSC1=C(SCCC)C(=O)C2=C(C[C@H]3[C@H]4[C@H](C(=O)O)C[C@@H](C(C#N)N3[C@H]2CO)N4C)C1=O (stereo partly specified) | 0.05 (≈ 0.0989 µM) | 42 | 1.17 | 0.48 | – | ILS at 25 mg/kg [6]: 56% |
| CN1[C@@H]2[C@H](C(=O)O)C[C@H]1C(C#N)N1[C@@H](CO)C3=C(C[C@@H]21)C(=O)C(SC(C)(C)C)=C(SC(C)(C)C)C3=O (stereo partly specified) | 0.004 (≈ 0.00749 µM) | – | 1.26 | 0.5 | – | ILS at 25 mg/kg [6]: 48%; ILS at 3.13 mg/kg [8]: 46% |
| COc1cccc2c1[C@@H]1COC3[C@@H]4C[C@@H](C(=O)O)[C@H]([C@H](C2)N31)N4C (stereo partly specified) | 0.11 (≈ 0.333 µM) | – | 1 | 1 | 48 | T/C (Co-3): 0.22; T/C (Homo sapiens [9]): 0; T/C (St-4 [10]): 0.42; T/C (LC-06 cell line): 0.23; T/C (CCRF S-180 [11]): 0.74; ILS [12]: 120%; T/C (Homo sapiens [13]): 0.01; T/C (St-4 [14]): 0.55 |
| CN1[C@@H]2[C@H](C(=O)O)C[C@H]1C(C#N)N1[C@@H](CO)c3c(O)c(SCCO)c(SCCO)c(O)c3C[C@@H]21 (stereo partly specified) | 3.24 (≈ 6.33 µM) | 41 | 0.44 | 0.39 | – | ILS at 6.25 mg/kg [3]: 18% |
| CN1[C@@H]2[C@H](C(=O)O)C[C@H]1C(C#N)N1[C@@H](CO)c3c(O)ccc(O)c3C[C@@H]21 (stereo partly specified) | 6.1 (≈ 17 µM) | 23 | – | – | 23 | – |
| CN1[C@@H]2[C@H](C(=O)O)C[C@H]1C(C#N)N1[C@@H](CO)C3=C(C[C@@H]21)C(=O)C(SCCO)=C(SCCO)C3=O (stereo partly specified) | 2.47 (≈ 4.85 µM) | 20 | 0.62 | – | 26 | – |
